Source: ChEMBL document CHEMBL1155073, “Molecular recognition of a DNA:RNA hybrid: sub-nanomolar binding by a neomycin-methidium conjugate” (Bioorg Med Chem Lett, 2008)

Experiments:
[1] = Binding affinity to synthetic poly(dA):poly(dT) DNA:DNA duplex assessed as change in melting temperature at 2.2 uM
Procedure, shortened: (§1)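 Thermal denaturation of each nucleic acid (20 µM/bp) with ligand at 2.2 µM, with melting temperatures read from UV and CD melting profiles. ΔTm is taken against the ligand-free Tm0.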

[2] = Binding affinity to synthetic poly(rA):poly(dT) DNA:RNA hybrid assessed as change in melting temperature at 2.2 uM; procedure, shortened: as §1
[3] = Binding affinity to synthetic A-site RNA assessed as change in melting temperature at 2.2 uM; procedure, shortened: as §1
[4] = Binding affinity to synthetic poly(dA):poly(rU) DNA:RNA hybrid assessed as association constant at 20 degC
Procedure, shortened: (§2)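 Apparent association constant is estimated from the UV/CD melting-temperature shift (Eq. 1). Binding stoichiometry n comes from fluorescence titrations, duplex melting enthalpy from DSC, and free ligand is taken as half the total. The value is extrapolated to 20 °C by integrated van't Hoff using dilution-corrected excess-site ITC enthalpies (15, 20, 25 °C) and derived ΔCp. Buffer: 10 mM sodium cacodylate, 0.5 mM EDTA, 100 mM NaCl, pH 5.5.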

[5] = Binding affinity to synthetic poly(rA):poly(dT) DNA:RNA hybrid assessed as melting temperature at 2.2 uM; procedure, shortened: as §1
[6] = Binding affinity to synthetic poly(dA):poly(rU) DNA:RNA hybrid assessed as melting temperature at 2.2 uM; procedure, shortened: as §1
[7] = Binding affinity to synthetic poly(dA-dT):poly(dA-dT) DNA:DNA duplex assessed as association constant at 20 degC; procedure, shortened: as §2
DNA [8] = test: Binding affinity to calf thymus DNA assessed as melting temperature at 2.2 uM; assay type: nucleic-acid assay; details: Bos taurus; procedure, shortened: as §1
DNA [9] = test: Binding affinity to calf thymus DNA assessed as change in melting temperature at 2.2 uM; assay type: nucleic-acid assay; details: Bos taurus; procedure, shortened: as §1
[10] = Binding affinity to synthetic poly(rA):poly(rU) RNA duplex assessed as association constant at 20 degC
[11] = Binding affinity to synthetic poly(dA-dT):poly(dA-dT) DNA: DNA duplex assessed as melting temperature at 2.2 uM; procedure, shortened: as §1
[12] = Binding affinity to synthetic poly(dA): 2poly(dT) DNA:DNA duplex assessed as change in melting temperature at 2.2 uM; procedure, shortened: as §1
[13] = Binding affinity to synthetic A-site RNA assessed as melting temperature at 2.2 uM; procedure, shortened: as §1
[14] = Binding affinity to synthetic poly(dA):poly(rU) DNA:RNA hybrid assessed as change in melting temperature at 2.2 uM; procedure, shortened: as §1
[15] = Binding affinity to synthetic poly(dA):2poly(dT) DNA:DNA duplex assessed as melting temperature at 2.2 uM; procedure, shortened: as §1
[16] = Binding affinity to synthetic poly(rA):poly(rU) RNA:RNA duplex assessed as melting temperature at 2.2 uM; procedure, shortened: as §1
[17] = Binding affinity to synthetic poly(dA-dT):poly(dA-dT) DNA:DNA duplex assessed as change in melting temperature at 2.2 uM; procedure, shortened: as §1
[18] = Binding affinity to synthetic poly(rA):poly(rU) RNA:RNA duplex assessed as change in melting temperature at 2.2 uM; procedure, shortened: as §1
[19] = Binding affinity to synthetic poly(dG):poly(dC) DNA:DNA duplex assessed as melting temperature at 2.2 uM; procedure, shortened: as §1
[20] = Binding affinity to synthetic poly(dA):poly(dT) DNA:DNA duplex assessed as melting temperature at 2.2 uM; procedure, shortened: as §1
[21] = Binding affinity to synthetic poly(rA):poly(rU) DNA:RNA hybrid assessed as association constant at 20 degC; procedure, shortened: as §2

C[n+]1c(-c2ccc(C(=O)NCCSC[C@H]3O[C@@H](O[C@@H]4[C@@H](O)[C@H](N)C[C@H](N)[C@H]4O[C@H]4O[C@H](CN)[C@@H](O)[C@H](O)[C@H]4N)[C@H](O)[C@@H]3O[C@H]3O[C@@H](CN)[C@@H](O)[C@H](O)[C@H]3N)cc2)c2cc(N)ccc2c2ccc(N)cc21
ΔTm [1]: 7.7 °C | ΔTm [2]: 20.1 °C | ΔTm [3]: 8.1 °C | Ka [4]: 4.8 ×10¹⁰ /M | Tm [5]: 82.4 °C | Tm [6]: 90.5 °C | Ka [7]: 1 ×10⁶ /M | Tm (DNA [8]): > 95 °C | ΔTm (DNA [9]): > 8.1 °C | Ka [10]: 2.1 ×10⁹ /M | Tm [11]: 66.2 °C | ΔTm [12]: 7.7 °C | Tm [13]: 79.8 °C | ΔTm [14]: 46.9 °C | Tm [15]: 75.9 °C | Tm [16]: 77 °C | ΔTm [17]: 7.4 °C | ΔTm [18]: 34.3 °C | Tm [19]: > 95 °C | Tm [20]: 76.1 °C

CC[n+]1c(-c2ccccc2)c2cc(N)ccc2c2ccc(N)cc21
Ka [4]: 9.3 ×10⁶ /M | Tm [6]: 61.8 °C | Ka [7]: 2 ×10⁵ /M | Tm [11]: 63.2 °C | Tm [16]: 64.2 °C | Ka [21]: 1.8 ×10⁶ /M

NC[C@@H]1O[C@H](O[C@H]2[C@@H](O)[C@H](O[C@@H]3[C@@H](O)[C@H](N)C[C@H](N)[C@H]3O[C@H]3O[C@H](CN)[C@@H](O)[C@H](O)[C@H]3N)O[C@@H]2CO)[C@H](N)[C@@H](O)[C@@H]1O
Ka [4]: 9.9 ×10⁶ /M | Tm [6]: 65.8 °C | Ka [7]: 7 ×10⁴ /M | Ka [10]: 2.6 ×10⁷ /M | Tm [11]: 62.9 °C | Tm [16]: 64.7 °C
